{
  "source": "ChEMBL document CHEMBL1909505",
  "about": "“Leonurine-cysteine analog conjugates as a new class of multifunctional anti-myocardial ischemia agent” (Eur J Med Chem, 2011)",
  "key": {"[1]": {"test": "Cardioprotective activity against hypoxia-induced Sprague-Dawley NRVM damage assessed as inhibition of LDH release treated 12 hrs before hypoxia challenge measured after 5 hrs", "type": "functional", "details": "Rattus norvegicus"}, "[2]": {"test": "Cardioprotective activity against hypoxia-induced Sprague-Dawley NRVM damage assessed as increase in hydrogen sulfide level treated 12 hrs before hypoxia challenge measured after 5 hrs", "type": "functional", "details": "Rattus norvegicus", "outline": "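H2S in culture medium: 0.5 mL supernatant mixed with 0.25 mL 1% zinc acetate, then 0.25 mL 10% TCA to remove protein, centrifuged 12,000 g for 10 min at 4 °C. Absorbance read at 670 nm in duplicate against a same-day NaHS calibration curve. Cells pretreated 12 h before hypoxia; three or six samples.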"}, "Rattus norvegicus [3]": {"species": "Rattus norvegicus", "test": "Cardioprotective activity against hypoxia-induced Sprague-Dawley NRVM damage assessed as increased cell viability at 0.1 umol/L treated 12 hrs before hypoxia challenge measured after 5 hrs by MTT assay", "type": "functional", "outline": "(§1)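 Myocytes seeded at 1×10^5 cells/mL and cultured 72 h at 37 °C in 5% CO2, pretreated 12 h, then exposed to hypoxic solution. MTT added for 4 h, formazan dissolved in DMSO, absorbance read at 570 nm. Viability given as percent of normoxic control, taken as 100%.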"}, "Rattus norvegicus [4]": {"species": "Rattus norvegicus", "test": "Cardioprotective activity against hypoxia-induced Sprague-Dawley NRVM damage assessed as increased cell viability at 0.1 uM treated 12 hrs before hypoxia challenge measured after 5 hrs by MTT assay", "type": "functional", "outline": "as §1"}, "[5]": {"test": "Cardioprotective activity against hypoxia-induced Sprague-Dawley NRVM damage assessed as increase in SOD activity treated 12 hrs before hypoxia challenge measured after 5 hrs […]", "type": "functional", "details": "Rattus norvegicus"}, "Rattus norvegicus [6]": {"species": "Rattus norvegicus", "test": "Cardioprotective activity against hypoxia-induced Sprague-Dawley NRVM damage assessed as decrease in MDA level treated 12 hrs before hypoxia challenge measured after 5 hrs […]", "type": "functional"}, "[7]": {"test": "Antiapoptotic activity against hypoxia-induced Sprague-Dawley NRVM assessed as inhibition of cell necrosis treated 12 hrs before hypoxia challenge measured after 5 hrs by AnnexinV-FITC/PI staining-based flow cytometric analysis", "type": "functional", "details": "Rattus norvegicus", "outline": "(§2)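 Cardiomyocytes pretreated 12 h before hypoxia. Annexin V-FITC/PI staining done with a kit per the manufacturer, then read by flow cytometry to separate apoptotic from necrotic cells. Means ± S.E.M. from three samples; two-tailed Student's t-test versus the model group.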"}, "[8]": {"test": "Antiapoptotic activity against hypoxia-induced Sprague-Dawley NRVM assessed as decrease in nuclear condensation treated 12 hrs before hypoxia challenge measured after 5 hrs by transmission electron microscopy", "type": "functional", "details": "Rattus norvegicus", "outline": "(§3)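 Neonatal rat ventricular myocytes cultured 72 h (DMEM, 10% FBS, 5-bromodeoxyuridine), pretreated 12 h, then put in hypoxic solution. Cells fixed 2 h in 2.5% glutaraldehyde in PBS, post-fixed 1 h in 1% osmium tetroxide, dehydrated through graded ethanol, embedded in Epon 812, and examined by transmission electron microscopy (×11000). Compared with normoxic and hypoxic untreated groups.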"}, "[9]": {"test": "Cardioprotective activity against hypoxia-induced Sprague-Dawley NRVM damage assessed as decrease in ROS level treated 12 hrs before hypoxia challenge measured after 5 hrs […]", "type": "functional", "details": "Rattus norvegicus", "outline": "(§4)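 Kit assays per the manufacturer for ROS level and catalase activity in hypoxic myocytes pretreated 12 h. Means ± S.E.M. from three samples; t-test versus the model group.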"}, "[10]": {"test": "Antiapoptotic activity against hypoxia-induced Sprague-Dawley NRVM assessed as decrease in nuclei-shrunk treated 12 hrs before hypoxia challenge measured after 5 hrs using Hoechst 33258 staining-based by fluorescence microscopy", "type": "functional", "details": "Rattus norvegicus", "outline": "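After 12 h pretreatment and hypoxia, myocytes were stained with Hoechst 33258 and photographed under fluorescence (×400). Each image is representative of three independent observations.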"}, "[11]": {"test": "Antiapoptotic activity against hypoxia-induced Sprague-Dawley NRVM assessed as appearance of distinct sarcomeres treated 12 hrs before hypoxia challenge measured after 5 hrs by transmission electron microscopy", "type": "functional", "details": "Rattus norvegicus", "outline": "as §3"}, "[12]": {"test": "Antiapoptotic activity against hypoxia-induced Sprague-Dawley NRVM assessed as decrease in bax expression treated 12 hrs before hypoxia challenge measured after 5 hrs by RT-PCR analysis relative to control", "type": "functional", "details": "Rattus norvegicus"}, "[13]": {"test": "Antiapoptotic activity against hypoxia-induced Sprague-Dawley NRVM assessed as decrease in apoptotic cells treated 12 hrs before hypoxia challenge measured after 5 hrs by AnnexinV-FITC/PI staining-based flow cytometric analysis", "type": "functional, cell-based", "details": "Rattus norvegicus", "outline": "as §2"}, "[14]": {"test": "Cardioprotective activity against hypoxia-induced Sprague-Dawley NRVM damage assessed as increase in hydrogen sulfide level at 0.1 uM treated 12 hrs before hypoxia challenge measured after 5 hrs", "type": "functional", "details": "Rattus norvegicus"}, "[15]": {"test": "Cardioprotective activity against hypoxia-induced Sprague-Dawley NRVM damage assessed as inhibition of LDH release at 0.1 uM treated 12 hrs before hypoxia challenge measured after 5 hrs", "type": "functional", "details": "Rattus norvegicus"}, "[16]": {"test": "Cardioprotective activity against hypoxia-induced Sprague-Dawley NRVM damage assessed as increase in CAT activity treated 12 hrs before hypoxia challenge measured after 5 hrs […]", "type": "functional", "details": "Rattus norvegicus", "outline": "as §4"}, "[17]": {"test": "Antiapoptotic activity against hypoxia-induced Sprague-Dawley NRVM assessed as increase in myofilaments integrity preservation treated 12 hrs before hypoxia challenge measured after 5 hrs by transmission electron microscopy", "type": "functional", "details": "Rattus norvegicus", "outline": "as §3"}, "[18]": {"test": "Antiapoptotic activity against hypoxia-induced Sprague-Dawley NRVM assessed as decrease in nucleus aggregation treated 12 hrs before hypoxia challenge measured after 5 hrs by transmission electron microscopy", "type": "functional", "details": "Rattus norvegicus", "outline": "as §3"}, "[19]": {"test": "Antiapoptotic activity against hypoxia-induced Sprague-Dawley NRVM assessed as increase in Bcl2 to Bax mRNA expression ratio treated 12 hrs before hypoxia challenge measured after 5 hrs by RT-PCR analysis relative to control", "type": "functional", "details": "Rattus norvegicus"}, "[20]": {"test": "Down regulation of caspase-3 expression in hypoxia-induced Sprague-Dawley NRVM treated 12 hrs before hypoxia challenge measured after 5 hrs by RT-PCR down analysis relative to control", "type": "functional", "details": "Rattus norvegicus"}, "[21]": {"test": "Antiapoptotic activity against hypoxia-induced Sprague-Dawley NRVM assessed as decrease in cleaved-caspase-3 to procaspase-3 ratio treated 12 hrs before hypoxia challenge measured after 5 hrs by Western blot analysis relative to control", "details": "Rattus norvegicus"}, "[22]": {"test": "Antiapoptotic activity against hypoxia-induced Sprague-Dawley NRVM assessed as increase in bcl-2 expression treated 12 hrs before hypoxia challenge measured after 5 hrs by RT-PCR analysis relative to control", "type": "functional", "details": "Rattus norvegicus"}},
  "note": "Activity calls are given as the source filed them. The rule behind the calls is not given here.",
  "data": [
    {"compound": "C=CCSC[C@H](N)C(=O)Oc1c(OC)cc(C(=O)OCCCCNC(=N)N)cc1OC", "values": [
      {"measurement": "inhibition", "setting": "[1]", "result": "Active"},
      {"measurement": "Activity", "setting": "[2]", "result": "Active"},
      {"measurement": "Activity", "setting": "Rattus norvegicus [3]", "result": "Active"}
    ]},
    {"compound": "COc1cc(C(=O)OCCCCNC(=N)N)cc(OC)c1OC(=O)CCSSCCC(=O)Oc1c(OC)cc(C(=O)OCCCCNC(=N)N)cc1OC", "values": [
      {"measurement": "inhibition", "setting": "[1]", "result": "Active"},
      {"measurement": "Activity", "setting": "[2]", "result": "inactive"},
      {"measurement": "Activity", "setting": "Rattus norvegicus [3]", "result": "Active"}
    ]},
    {"compound": "C#CCSC[C@H](N)C(=O)Oc1c(OC)cc(C(=O)OCCCCNC(=N)N)cc1OC", "values": [
      {"measurement": "Activity", "setting": "Rattus norvegicus [4]", "result": "Active"},
      {"measurement": "Activity", "setting": "[5]", "result": "Active"},
      {"measurement": "Activity", "setting": "Rattus norvegicus [6]", "result": "Active"},
      {"measurement": "inhibition", "setting": "[7]", "result": "inactive"},
      {"measurement": "Activity", "setting": "[8]", "result": "Active"},
      {"measurement": "inhibition", "setting": "[1]", "result": "Active"},
      {"measurement": "Activity", "setting": "[9]", "result": "Active"},
      {"measurement": "Activity", "setting": "[10]", "result": "Active"},
      {"measurement": "Activity", "setting": "[11]", "result": "Active"},
      {"measurement": "fold change (FC)", "setting": "[12]", "result": 0.89},
      {"measurement": "Activity", "setting": "[13]", "result": "Active"},
      {"measurement": "Activity", "setting": "[14]", "result": "Active"},
      {"measurement": "inhibition", "setting": "[15]", "result": "Active"},
      {"measurement": "Activity", "setting": "[16]", "result": "Active"},
      {"measurement": "Activity", "setting": "[17]", "result": "Active"},
      {"measurement": "Activity", "setting": "[18]", "result": "Active"},
      {"measurement": "Activity", "setting": "[2]", "result": "Active"},
      {"measurement": "fold change (FC)", "setting": "[19]", "result": 1.22},
      {"measurement": "Activity", "setting": "[20]", "result": "Active"},
      {"measurement": "Activity", "setting": "[21]", "result": "Active"},
      {"measurement": "fold change (FC)", "setting": "[22]", "result": 0.98},
      {"measurement": "Activity", "setting": "Rattus norvegicus [3]", "result": "Active"}
    ]},
    {"compound": "COc1cc(C(=O)OCCCCNC(=N)N)cc(OC)c1O", "values": [
      {"measurement": "Activity", "setting": "Rattus norvegicus [4]", "result": "Active"},
      {"measurement": "Activity", "setting": "[14]", "result": "Active"},
      {"measurement": "inhibition", "setting": "[15]", "result": "Active"}
    ]},
    {"compound": "C#CCSC[C@H](N)C(=O)O", "values": [
      {"measurement": "Activity", "setting": "Rattus norvegicus [4]", "result": "Active"},
      {"measurement": "Activity", "setting": "[14]", "result": "Active"},
      {"measurement": "inhibition", "setting": "[15]", "result": "Active"}
    ]}
  ]
}
